Screening data: PubChem BioAssay, several laboratories
MPTP inh – blocks calcium-induced mitochondrial swelling | isolated mouse mitochondria, Ca2+ swelling absorbance, 30 min | inhibition, % at 10 µM | 360,000 compounds, 1.4% hits | AID 602449;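 active means inhibition of 50% or more, scaled per plate between neutral and stimulator controls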
UBC13 inh – inhibitors of human UBC13 polyubiquitin chain formation; inhibition, % at 20 µM; TR-FRET; P61088; 330,000 compounds, 0.47% hits; in the data active means inhibition above about 45%, passing the limit was not always enough
Target sequence (P61088 whole entry, looked up): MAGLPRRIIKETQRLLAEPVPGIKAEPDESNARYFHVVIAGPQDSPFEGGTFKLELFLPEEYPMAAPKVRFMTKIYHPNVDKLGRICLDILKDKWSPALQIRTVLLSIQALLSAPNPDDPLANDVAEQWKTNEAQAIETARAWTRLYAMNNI
MIN6 prolif – MIN6 beta-cell proliferation induction; 330,000 compounds, 0.29% hits; proliferation, % at 10 µM; MIN6 cells proliferation, ATPlite luminescence, 48 h; cells starved in 0.2% serum; 100% = growth in 10% serum;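 active means compounds whose signal lies at least 3.5 SD above the mean of all wells on their plate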
Apaf-1 inh – human Apaf-1 inhibition | 330,000 compounds, 0.71% hits | O14727 | reconstituted apoptosome caspase-3 activity, DEVD-Rh110 fluorescence | inhibition, % at 20 µM | AID 489030; active means inhibition of at least 40% at 20 µM
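Material: cell-free apoptosome with Apaf-1, procaspase-3 and caspase-9; Buffer or medium: Hepes pH 7.5 with detergent and BSA; Reagent: cytochrome c trigger plus (Z-DEVD)2-Rh110 caspase-3 substrate; Times: compound with Apaf-1, dATP, procaspase-3 30 min, then 50 min reaction, room temperature; Technique: Rh110 fluorescence intensity.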
Exocytosis inh – lytic granule exocytosis inhibition; inhibition, % at 10 µM; AID 651702; TALL-104 LAMP-1 surface exposure, flow cytometry; cells stimulated with thapsigargin and PMA; 360,000 compounds, 0.66% hits;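 active means inhibition above about 55%, limit read from the data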
hiPSC survival – increases survival of single human iPS cells. AID 602274. survival enhancement, % at 20 µM. 360,000 compounds, 0.044% hits. hiPSC single-cell survival, ATPlite luminescence; 100% = ROCK inhibitor wells, 0% = DMSO; in the data active means survival enhancement above about 18%;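 further: cells exposed to compounds for 16 hours before the ATP read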
Granule exo CP1 – blocks lytic granule exocytosis | inhibition, % at 10 µM | AID 651954 | TALL-104 cells, LAMP-1 externalization, flow cytometry; stimulated with PMA plus thapsigargin | shares compounds with Exocytosis inh | 1,500 compounds, 11% hits; in the data active means inhibition above about 60%
Large screens that a line does not name were inactive (follow-up assays come after a bar, where shown). Rows were chosen to be rich in hits. Some 3% of all compounds tested hit in one or more screens of this group.

C=CCN1CCc2cccc3c2[C@H]1Cc1ccc(O)c(O)c1-3	Exocytosis inh 83.6 | Granule exo CP1 inactive
COc1ccc(CNCCc2ccc3c(c2)OCO3)cc1Br	none
CCOC(=O)[C@]12Cc3cc(C)ccc3[C@H]1N(C1CCCCC1)C(=O)c1cc(OC)ccc12	Exocytosis inh 84.4 (no result: UBC13 inh, MIN6 prolif, Apaf-1 inh) | Granule exo CP1 inactive
CCOc1ccc(N)cc1	Exocytosis inh 101.3 (no result: UBC13 inh, MIN6 prolif, Apaf-1 inh) | Granule exo CP1 inactive
COc1ccc(Br)cc1CNCCc1ccc2c(c1)OCO2	Exocytosis inh 58.9 | Granule exo CP1 inactive
COC(=O)C1=C(c2cccc(OCc3ccccc3)c2)C[C@@H]2CC[C@H]1N2C(=O)NCCOc1ccc(OC)cc1	none
CN1C2CNC(=O)CC1C1CCC2C1 (stereo not drawn)	none (no result: UBC13 inh, MIN6 prolif, Apaf-1 inh)
COc1cccc(NP2(=O)OCC(C)([N+](=O)[O-])CO2)c1 (stereo not drawn)	none (no result: UBC13 inh, MIN6 prolif, Apaf-1 inh)
CCOC(=O)[C@]12Cc3cc(OC)ccc3[C@H]1N(C1CCCCC1)C(=O)c1cc(OC)ccc12	Exocytosis inh 63.8 (no result: UBC13 inh, MIN6 prolif, Apaf-1 inh) | Granule exo CP1 inactive
COc1ccc(-c2ccc3c(c2)CNCc2cnnn2-3)cc1	none (no result: UBC13 inh, MIN6 prolif, Apaf-1 inh)
COC(=O)C1=C(c2cccc(OCc3ccccc3)c2)C[C@@H]2CC[C@H]1N2C(=O)NCCCOC(C)C	Exocytosis inh 98.3 | Granule exo CP1 inactive
COc1ccc(-n2c(/C=C/c3ccc(O)c(OC)c3)nc3ccccc3c2=O)cc1	Exocytosis inh 57.8 | Granule exo CP1 inactive
Cc1cccc(C)c1-n1nnnc1C(CCc1ccccc1)N1CCC(n2c(=O)[nH]c3ccccc32)CC1 (stereo not drawn)	Exocytosis inh 90.6 (no result: UBC13 inh, MIN6 prolif, Apaf-1 inh) | Granule exo CP1 95.4
COc1ccc(-n2c(/C=C/c3ccc(O)cc3)nc3ccccc3c2=O)cc1	none
CCOC(=O)[C@]12Cc3ccccc3[C@H]1N(C)C(=O)c1cc(OC)ccc12	none (no result: UBC13 inh, MIN6 prolif, Apaf-1 inh)
CC=C(CC)C1(CC)C(=O)NC(=S)NC1=O	none (no result: UBC13 inh, MIN6 prolif, Apaf-1 inh)
